High-throughput results: PubChem, several laboratories
HSF1 inhib: HSF1 inhibition. AID 2098. NIH3T3-HGL HSE-luciferase, MG132-induced, luminescence 8 h; active compounds read low. 0.77% of 300,000 active. activity change, negative = inhibition, % at 7.5 µM (by protocol);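 active means more than half of replicate wells show activity change below -50%, luminescence cut by over half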;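 further: luciferase reports HSF-1 transcriptional activity via heat shock element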
T cruzi inh: blocks replication of Trypanosoma cruzi | T. cruzi beta-gal in NIH3T3, luminescence, 90 h | inhibition, % (concentration not given with the values) | 1.4% of 300,000 active;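 active means mean inhibition across valid replicates above about 55%, limit read from the data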;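 further: signal also drops with host cell toxicity which is not excluded here; higher percent means less beta-gal luminescence so fewer parasites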
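System: Mouse NIH/3T3 fibroblasts infected with β-gal-expressing T. cruzi Tulahuen C4 | Quantity: NIH/3T3 cells, 5,000 per well | Reagent: 5000 reporter trypomastigotes per well | Dosing: Compound pinned at 50 nL/well, DMSO | Schedule: 3 h host attachment, then at least 90 h co-culture | Detection: GalScreen luminescence, 60 min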
HSF1 activator: increases HSF-1 driven luciferase reporter signal; 1.7% of 300,000 active; NIH3T3-HGL HSF-1 luciferase reporter, MG132, 8 h; 100% = twice DMSO control signal; activation, % at 9 µM;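 active means mean replicate activation of at least 50% with a set share of replicates each reaching 50%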
Lmaj promast: inhibitors of Leishmania major promastigote growth | 9% of 200,000 active | inhibition, % at 10 µM | Leishmania major promastigotes, resazurin fluorescence viability | AID 1063; in the data active means inhibition above about 50%;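 further: promastigotes grown with compound for 44 hours at 28 °C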
Hsp70 act: Hsp70 transcriptional activation, primary screen; HeLa Hsp70 promoter luciferase reporter, luminescence; scaled: vehicle 0, proteasome-inhibitor control 100%; activation, % at 10 µM; 0.04% of 200,000 active;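 active means activation above the mean across all tested compounds plus 3 SD, cutoff set per campaign, cut at about 5.5% in these data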
Numbers stand for hits; n = inactive; x = no result given. The entries come from a sample that favours hits as a whole.

SMILES	HSF1 inhib	T cruzi inh	HSF1 activator	Lmaj promast	Hsp70 act
Cc1nnc(NC(=O)CSc2nc3ccccc3o2)s1	n	n	n	n	n
COc1ccc(CN2CCC(=O)N([C@H](CO)CC(C)C)CC2)cc1	n	n	n	x	x
CCn1cc(C(=O)Nc2ccc(OC)c(S(=O)(=O)N3CCCCC3)c2)c(=O)c2ccc(C)nc21	n	n	n	67	n
COc1ccc(OC)c(C(=O)NC(CC(N)=O)c2ccc(NCCN3CCCCC3)c([N+](=O)[O-])c2)c1 (centres undefined)	n	n	n	x	x
COc1ccc(CN2C3CCCC2CC(NC(=O)Nc2ccccc2)C3)cc1 (centres undefined)	n	n	n	93.7	n
Cc1ccc(C)c(NC(=O)C(c2ccccc2)N2CCOCC2)c1 (centres undefined)	n	n	n	n	n
C=CCc1ccc(OCCCCOc2ccc(C(=O)O)cc2)c(OC)c1	n	n	n	n	n
O=C(O)CCn1[nH]c(=O)ccc1=O	n	n	58	n	n
O=C(Nc1cccc(-n2cnnn2)c1)c1ccco1	n	n	n	95	n
COc1c(/C=N/Nc2nc(N3CCCCC3)nc(N3CCCCC3)n2)cccc1[N+](=O)[O-]	n	n	n	n	n
CNC(=O)/C(C#N)=C/c1ccc(-c2ccc(Cl)cc2)o1	n	n	73.1	n	n
COc1cccc2cc(C(=O)Nc3ccccc3C)/c(=N/NS(=O)(=O)c3ccccc3)oc12	n	n	n	x	x
CN(c1nc2nonc2nc1NC1CC1)C1CCOC1 (centres undefined)	n	n	n	n	n
O=C(CCN1CCCCCC1)c1ccccc1	x	x	x	88.2	n
CN1/C(=C\C=[N+](C)c2ccccc2)C(C)(C)c2ccccc21	n	63.6	n	100.2	n
Cc1cccc(C(=O)NC(NC(=S)Nc2ccc(S(N)(=O)=O)cc2)C(Cl)(Cl)Cl)c1 (centres undefined)	n	n	n	54	n
O=C(COC(=O)c1ccc(Br)cc1)NCCc1ccccc1	n	n	n	n	n
Cc1cc(C(=O)COC(=O)c2cccnc2Cl)c(C)n1CC1CCCO1 (centres undefined)	-77	n	n	n	n
Cc1ccccc1NS(=O)(=O)c1cc(S(C)(=O)=O)ccc1C	n	n	n	54	n
O=C(Nc1ccc(S(=O)(=O)N2CCCCC2)cc1)c1ccc(CN2CCc3ccccc3C2)cc1	n	n	n	99	n
O=C(O)c1ccc(N=Nc2c(O)[nH]c3ccc(Br)cc23)cc1	n	n	n	x	x
CCN(CCNC(=O)C1CCN(Cc2nc(-c3ccc(Cl)cc3)oc2C)CC1)c1ccccc1	n	n	n	n	n
COc1ccc(S(=O)(=O)N/N=c2\oc3c(OC)cccc3cc2S(=O)(=O)c2ccc(C)cc2)cc1OC	n	n	85.8	n	n
Cc1cc(C(=O)COC(=O)c2ccccc2Br)c(C)n1CC1CCCO1 (centres undefined)	-91	n	n	x	x
CC(=O)CCC(=O)N1CCCC(N2CCN(c3cccc(Cl)c3)CC2)C1 (centres undefined)	n	n	n	x	x
SMILES	HSF1 inhib	T cruzi inh	HSF1 activator	Lmaj promast	Hsp70 act
COc1cccc(CN2CC(C(=O)NCc3ccc(Cl)s3)CCC2=O)c1 (centres undefined)	n	n	n	x	x
CC(=O)c1c(-c2ccc(Cl)cc2Cl)noc1C	-57	n	n	x	x
CCN(CC)C(=O)Cn1cc(S(=O)(=O)CC(=O)Nc2ccccc2C)c2ccccc21	n	n	n	x	x
O=C(O)c1cnn(-c2nc(-c3cccc([N+](=O)[O-])c3)cs2)c1C(F)(F)F	n	n	62.7	x	x
COc1cccc(CSc2nc3ccccc3cc2C=O)c1	n	n	n	97	n
COc1ccc(S(=O)(=O)NCCN2CCOCC2)cc1Br	n	n	n	x	x
COc1ccc(N(CC(=O)NC2CCCCC2)C(=O)CCC(=O)Nc2nc(C)cs2)cc1OC	n	n	n	x	x
CCCN(CCO)CCCc1ccccc1	n	n	n	n	n
O=C(NN=C(Cc1ccccc1)Cc1ccccc1)c1ccccc1O	n	n	n	61	n
O=C(CSc1nnc2c3ccccc3c3ccccc3c2n1)Nc1ccccc1	n	n	n	97	n
CCOC(=O)c1ccc(N2C(=O)c3n[nH]c(-c4ccco4)c3C2c2ccc([N+](=O)[O-])cc2)cc1 (centres undefined)	n	n	n	97.6	n
Oc1c(CN2CCN(c3ccccc3)CC2)cc(Br)c2cccnc12	n	n	n	x	x
COc1ccc(/C=N\NC(=O)c2ccc(=O)[nH]n2)cc1O	n	n	n	n	n
N#Cc1cccc(NC(=O)C2SC(=Nc3ccccc3)C(C(=O)N3CCOCC3)=C2N)c1 (centres undefined)	n	n	n	53.5	n
Cc1cc(C(=O)N/N=C/c2cc(Br)cc(Br)c2OC(=O)c2ccccc2)n[nH]1	n	n	n	81	n
